Source: article PMC3130141 (Archives of Drug Information, 2011)

Columns and labels:
Type in all cases: in vivo, human
[1] = system: Japanese patients with advanced solid tumors; experiment: Dose-limiting toxicities and maximum tolerated dose during cycle 1; details: dose escalation halted at 25 mg
Summary of the method: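 Open-label dose escalation in sequential cohorts at 10, 15, 20 or 25 mg, given as a 1-h iv infusion on days 1, 8 and 15 of 28-day cycles. DLT: grade 3/4 hemolysis, grade 4 hematologic toxicity, febrile grade 3/4 neutropenia, prolonged diarrhea or vomiting, or other grade 3/4 non-hematologic toxicity (CTCAE v3.0). MTD: highest dose with ≤1 of 6 evaluable patients having a cycle 1 DLT.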

[2] = Plasma pharmacokinetics, non-compartmental analysis; details: for clearance / AUC(0-inf) / AUC(0-t) / Cmax / MRT / Vd / concentration at 24 h / half-life: human, plasma
Summary of the method: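 Plasma was sampled pre- and post-dose daily on days 1–8 of cycle 1 and on day 1 of cycle 2, after a 1-h iv infusion. Analysis was non-compartmental: Cmax by inspection; λz by log-linear terminal regression; AUC0–24h by linear trapezoidal rule, extrapolated to infinity via λz; CL as dose/AUC. Values are geometric mean (CV%) per cohort.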

[3] = system: Japanese patients with advanced solid tumors; experiment: Efficacy: overall best response by RECIST version 1.0
Summary of the method: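 Investigator-assessed overall best response by RECIST v1.0, with baseline imaging within 28 days before first dose. Re-imaging was on day 29 of cycles 1 and 2 and of subsequent odd-numbered cycles. […] Dosing was a 1-h iv infusion on days 1, 8 and 15 of 28-day cycles (10–25 mg cohorts). Results were summarized descriptively by dose group.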

[4] = system: Japanese patients with advanced solid tumors; experiment: Adverse events by CTCAE version 3.0, Phase I dose-escalation study

Cc1ccc(C(=O)N(CCCN)C(c2nc3snc(C)c3c(=O)n2Cc2ccccc2)C(C)C)cc1 (stereo not drawn) [AZD4877]
Maximum tolerated dose (MTD) [1]: not defined | Dose proportionality of exposure ([2]; 10-25 mg): not fully dose proportional | clearance ([2]; intravenous, 25 mg): 325 to 373 mL/min | AUC(0-inf) ([2]; iv, 10 mg): 447 ng·h/mL | AUC(0-t) ([2]; iv, 10 mg): 234 ng·h/mL | Cmax ([2]; iv, 10 mg): 63.4 ng/mL | MRT ([2]; iv, 10 mg): 34.2 h | Vd ([2]; iv, 10 mg): 766 L | clearance ([2]; iv, 10 mg): 373 mL/min | concentration at 24 h ([2]; iv, 10 mg): 4.9 ng/mL | half-life ([2]; iv, 10 mg): 28.7 h | AUC(0-inf) ([2]; iv, 15 mg): 671 ng·h/mL | AUC(0-t) ([2]; iv, 15 mg): 424 ng·h/mL | Cmax ([2]; iv, 15 mg): 99.7 ng/mL | MRT ([2]; iv, 15 mg): 22.9 h | Vd ([2]; iv, 15 mg): 512 L | clearance ([2]; iv, 15 mg): 372 mL/min | concentration at 24 h ([2]; iv, 15 mg): 7.8 ng/mL | half-life ([2]; iv, 15 mg): 20.3 h | AUC(0-inf) ([2]; iv, 20 mg): 1430 ng·h/mL | AUC(0-t) ([2]; iv, 20 mg): 882 ng·h/mL | Cmax ([2]; iv, 20 mg): 218 ng/mL | MRT ([2]; iv, 20 mg): 22.4 h | Vd ([2]; iv, 20 mg): 314 L | clearance ([2]; iv, 20 mg): 233 mL/min | concentration at 24 h ([2]; iv, 20 mg): 14.9 ng/mL | half-life ([2]; iv, 20 mg): 21.3 h | AUC(0-inf) ([2]; iv, 25 mg): 1280 ng·h/mL | AUC(0-t) ([2]; iv, 25 mg): 838 ng·h/mL | Cmax ([2]; iv, 25 mg): 224 ng/mL | MRT ([2]; iv, 25 mg): 22.2 h | Vd ([2]; iv, 25 mg): 432 L | clearance ([2]; iv, 25 mg): 325 mL/min | concentration at 24 h ([2]; iv, 25 mg): 13.6 ng/mL | half-life ([2]; iv, 25 mg): 21.1 h | Patients with complete or partial response ([3]; all doses): No patients | Patients with stable disease ≥8 weeks ([3]; all doses): five of 16 | Overall best response (RECIST) ([3]; all doses, stable disease defined as ≥8 weeks): stable disease | Duration of stable disease ([3]; patient with thymus cancer, 20 mg cohort): ≥ 12 weeks | Anorexia, patients with CTCAE grade ≥3 event ([4]; 10 mg (N = 3)): 0 N (%) | Any grade ≥3 event, patients with CTCAE grade ≥3 event ([4]; 10 mg (N = 3)): 0 N (%) | Constipation, CTCAE any grade, patients with AEs ([4]; 10 mg (N = 3)): 1 (33) N (%) | Constipation, patients with CTCAE grade ≥3 event ([4]; 10 mg (N = 3)): 0 N (%) | Diarrhea, CTCAE any grade, patients with AEs ([4]; 10 mg (N = 3)): 2 (67) N (%) | Dizziness, CTCAE any grade, patients with AEs ([4]; 10 mg (N = 3)): 2 (67) N (%) | Fatigue, CTCAE any grade, patients with AEs ([4]; 10 mg (N = 3)): 1 (33) N (%) | Fatigue, patients with CTCAE grade ≥3 event ([4]; 10 mg (N = 3)): 0 N (%) | Febrile neutropenia, patients with CTCAE grade ≥3 event ([4]; 10 mg (N = 3)): 0 N (%) | Insomnia, CTCAE any grade, patients with AEs ([4]; 10 mg (N = 3)): 1 (33) N (%) | Nasopharyngitis, CTCAE any grade, patients with AEs ([4]; 10 mg (N = 3)): 0 N (%) | Nausea, CTCAE any grade, patients with AEs ([4]; 10 mg (N = 3)): 2 (67) N (%) | Neutropenia, patients with CTCAE grade ≥3 event ([4]; 10 mg (N = 3)): 0 N (%) | Pyrexia, CTCAE any grade, patients with AEs ([4]; 10 mg (N = 3)): 0 N (%) | Rash, CTCAE any grade, patients with AEs ([4]; 10 mg (N = 3)): 0 N (%) | Urinary tract infection, patients with CTCAE grade ≥3 event ([4]; 10 mg (N = 3)): 0 N (%) | Anorexia, patients with CTCAE grade ≥3 event ([4]; 15 mg (N = 3)): 0 N (%) | Any grade ≥3 event, patients with CTCAE grade ≥3 event ([4]; 15 mg (N = 3)): 0 N (%) | Constipation, CTCAE any grade, patients with AEs ([4]; 15 mg (N = 3)): 0 N (%) | Constipation, patients with CTCAE grade ≥3 event ([4]; 15 mg (N = 3)): 0 N (%) | Diarrhea, CTCAE any grade, patients with AEs ([4]; 15 mg (N = 3)): 1 (33) N (%) | Dizziness, CTCAE any grade, patients with AEs ([4]; 15 mg (N = 3)): 0 N (%) | Fatigue, CTCAE any grade, patients with AEs ([4]; 15 mg (N = 3)): 1 (33) N (%) | Fatigue, patients with CTCAE grade ≥3 event ([4]; 15 mg (N = 3)): 0 N (%) | Febrile neutropenia, patients with CTCAE grade ≥3 event ([4]; 15 mg (N = 3)): 0 N (%) | Insomnia, CTCAE any grade, patients with AEs ([4]; 15 mg (N = 3)): 0 N (%) | Nasopharyngitis, CTCAE any grade, patients with AEs ([4]; 15 mg (N = 3)): 0 N (%)
